Reference: ChEMBL document CHEMBL2057156, “Synthesis and biological evaluation of the first dual tyrosyl-DNA phosphodiesterase I (Tdp1)-topoisomerase I (Top1) inhibitors” (J Med Chem, 2012)
pIC50: −log10 of the molar value. Calls of active or inactive are those of the source. The calls are words filed in the database; no cut-off is given here.

Tests used:
[1] = Growth inhibition of human NCI60 cells; assay type: functional
[2] = biological target: T1, Tyrosyl-DNA phosphodiesterase 1 (Homo sapiens, UniProt Q9NUW8); assay: Inhibition of human recombinant Tdp1 using 5'-[32P]-labeled single-stranded DNA oligonucleotide containing 3'-phosphotyrosine as substrate assessed as prevention of generation of oligonucleotide with free 3'-phosphate after 15 mins by PAGE analysis
[3] = biological target: T2, DNA topoisomerase 1 (Homo sapiens) (UniProt P11387); assay: Inhibition of human recombinant Top1-mediated DNA cleavage by polyacrylamide gel electrophoresis relative to camptothecin; parameters: concentration or dose not given beside the values; settings: concentration not given here
T2 sequence (whole entry): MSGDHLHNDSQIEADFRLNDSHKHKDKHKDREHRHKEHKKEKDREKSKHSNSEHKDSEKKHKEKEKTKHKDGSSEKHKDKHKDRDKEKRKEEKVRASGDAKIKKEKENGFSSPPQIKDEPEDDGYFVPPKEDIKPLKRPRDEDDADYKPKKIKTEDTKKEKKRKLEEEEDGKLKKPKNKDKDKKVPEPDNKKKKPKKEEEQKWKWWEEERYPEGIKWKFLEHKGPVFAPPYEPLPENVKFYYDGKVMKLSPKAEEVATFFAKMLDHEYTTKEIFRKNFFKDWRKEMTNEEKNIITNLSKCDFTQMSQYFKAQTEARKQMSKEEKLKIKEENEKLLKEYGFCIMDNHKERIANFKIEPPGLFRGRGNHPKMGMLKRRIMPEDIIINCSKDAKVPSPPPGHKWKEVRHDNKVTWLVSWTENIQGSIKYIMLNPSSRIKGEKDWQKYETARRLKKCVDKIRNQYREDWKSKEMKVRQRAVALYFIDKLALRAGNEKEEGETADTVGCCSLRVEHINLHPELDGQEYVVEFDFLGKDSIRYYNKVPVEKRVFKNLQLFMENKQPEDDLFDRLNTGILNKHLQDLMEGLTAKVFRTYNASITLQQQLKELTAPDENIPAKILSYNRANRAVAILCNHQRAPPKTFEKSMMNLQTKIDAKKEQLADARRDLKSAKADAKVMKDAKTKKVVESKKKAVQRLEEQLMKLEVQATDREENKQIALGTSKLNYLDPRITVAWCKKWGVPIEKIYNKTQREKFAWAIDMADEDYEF
In short: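 Baculovirus-purified human recombinant Top1 was incubated for 20 min at 25 °C, with compounds at various concentrations, with about 2 nM of a 117-bp oligonucleotide 3′-end-labeled with [α-³²P]dGTP. Reactions were stopped with 0.5% SDS and run on 20% denaturing PAGE. Cleavage bands were phosphorimaged and graded semiquantitatively against 1 μM camptothecin.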

[4] = biological target: T1, Tyrosyl-DNA phosphodiesterase 1; assay: Binding affinity to human recombinant Tdp1 at 0.4 to 33 uM by surface plasmon resonance spectroscopy analysis
In short: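 Amine-coupled to a CM5 chip to about 4000 RU; before coupling, Tdp1 (1 μM) was preloaded for 20 min with 2 μM 3′-phosphate 14-mer in 10 mM sodium acetate pH 4.5 to shield the active site, then the oligo was stripped with 1 M NaCl. Analyte was injected in 10 mM Hepes, 150 mM NaCl, 0.01% Tween 20, 5% DMSO, pH 7.5, at 30 μL/min, 25 °C. Responses were corrected against a Tdp1-free reference surface, buffer cycles and DMSO calibration.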

[5] = biological target: T1, Tyrosyl-DNA phosphodiesterase 1; assay: Inhibition of human Tdp1 in Tdp1-deficient chicken DT40 whole cell extract using 5'-[32P]-labeled single-stranded DNA oligonucleotide containing 3'-phosphotyrosine as substrate after 15 mins by PAGE analysis

T1 sequence (Q9NUW8 whole entry): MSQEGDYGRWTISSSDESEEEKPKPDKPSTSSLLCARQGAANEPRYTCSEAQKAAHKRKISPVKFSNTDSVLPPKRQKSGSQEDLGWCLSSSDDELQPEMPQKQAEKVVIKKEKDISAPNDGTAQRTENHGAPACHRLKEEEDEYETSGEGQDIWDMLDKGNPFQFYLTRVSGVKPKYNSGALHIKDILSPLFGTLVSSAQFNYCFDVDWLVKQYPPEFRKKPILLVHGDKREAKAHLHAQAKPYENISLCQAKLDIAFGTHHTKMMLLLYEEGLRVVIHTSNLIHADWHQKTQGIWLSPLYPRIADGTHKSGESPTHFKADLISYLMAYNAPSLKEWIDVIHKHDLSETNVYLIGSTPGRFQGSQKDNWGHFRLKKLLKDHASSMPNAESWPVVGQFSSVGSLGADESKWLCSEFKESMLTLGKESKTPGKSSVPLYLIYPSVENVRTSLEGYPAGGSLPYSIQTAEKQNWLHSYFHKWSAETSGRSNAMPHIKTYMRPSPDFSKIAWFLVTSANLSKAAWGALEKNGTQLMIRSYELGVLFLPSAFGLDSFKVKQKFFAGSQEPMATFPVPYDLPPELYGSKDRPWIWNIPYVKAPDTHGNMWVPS

`O=C1c2ccccc2-c2c1c1cc3c(cc1c(=O)n2CCCNS(=O)(=O)c1ccccc1)OCO3` gave a GI50 [1] of 0.617 µM, a pIC50 [2] of less than 3.95 and an inhibition [3] of 50%.
In the case of `NCCCn1c2c(c3ccccc3c1=O)C(=O)c1ccccc1-2`, the Activity [4] was “Active”, the pIC50 [5] was 4.53 and the inhibition [3] was 75%.
In the case of `NCCCCCCCCCn1c2c(c3ccccc3c1=O)C(=O)c1ccccc1-2`, the pIC50 [5] was 4.32, the pIC50 [2] was 4.33 and the inhibition [2] was “Dose-dependent effect”. For the same molecule, the inhibition [3] was 0%.
Work on `NCCCCCCn1c2c(c3ccccc3c1=O)C(=O)c1ccccc1-2` yielded a pIC50 [5] of 4.46, a pIC50 [2] of 4.60 and an inhibition [3] of 50%.
`COC(=O)c1ccc2c(c1)C(=O)c1c-2n(CCCNS(=O)(=O)c2ccccc2)c(=O)c2cc(OC)c(OC)cc12` showed a GI50 [1] of 12.6 µM, a pIC50 [2] of less than 3.95 and an inhibition [3] of 0%.
For `NCCCCCCCCCCn1c2c(c3ccccc3c1=O)C(=O)c1ccccc1-2`, the pIC50 [5] was 4.67, the pIC50 [2] was 4.85 and the inhibition [3] was 0%.
With `NCCCCCCCn1c2c(c3ccccc3c1=O)C(=O)c1ccccc1-2` the pIC50 [5] was 4.51, the pIC50 [2] was 4.54 and the inhibition [3] was 0%.
Work on `O=C1c2ccccc2-c2c1c1ccc([N+](=O)[O-])cc1c(=O)n2CCCNS(=O)(=O)c1ccccc1` yielded a GI50 [1] of 0.046 µM, a pIC50 [2] of less than 3.95 and an inhibition [3] of 100%.
Molecule `O=C1c2cc(-c3ccccc3)ccc2-c2c1c1ccc([N+](=O)[O-])cc1c(=O)n2CCCNS(=O)(=O)c1ccccc1` has a GI50 [1] of 0.55 µM, a pIC50 [2] of less than 3.95 and an inhibition [3] of 0%.
`COc1cc2c3c(n(CCCNS(=O)(=O)c4ccccc4)c(=O)c2cc1OC)-c1ccccc1C3=O` showed a GI50 [1] of 1.35 µM, a pIC50 [2] of less than 3.95 and an inhibition [3] of 75%.
In the case of `NCCCCCCCCCCCCn1c2c(c3ccccc3c1=O)C(=O)c1ccccc1-2`, the pIC50 [5] was 4.48, the pIC50 [2] was 4.82 and the inhibition [3] was 0%.
